Compound activity from PubChem.
Most compounds without a hit are left out; they make up all but 3.6% or so of the library.
PfHsp90 yeast 2: growth inhibition of PfHsp90-expressing yeast, primary screen, antimalarial PfHsp90 inhibitor project, S. cerevisiae, BacTiter-Glo luminescence, single point, set 2 | BacTiter-Glo ATP, 48 h; yeast lacking PDR1 and PDR3 efflux regulators | inhibition, % at 9.4 µM | hit rate 0.32% among 310,000;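 active = every replicate shows inhibition above about 80%, whatever the replicate mean, limit read from the data; inconclusive = mean inhibition reaches the set limit but some replicate falls short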;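 also: 0% = DMSO neutral controls and 100% = 20 µM radicicol positive controls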
T cruzi repl: inhibitors of intracellular T. cruzi growth, primary screen, luminescence, NIH3T3 host cells; inhibition, % (no concentration beside the values); hit rate 1.4% among 300,000; AID 1885, 2009; T. cruzi beta-gal in NIH3T3, 90 h;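 active = mean inhibition across valid replicates above about 55%, limit read from the data; inconclusive = mean below that limit but half or more replicates reach it; inactive = mean below it, under half of replicates reach it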;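 also: signal also drops with host cell toxicity which is not excluded here; 0% = plate median of DMSO wells and 100% = zero luminescence signal; higher percent means less beta-gal luminescence so fewer parasites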
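Incubation – ≥90 h infection period, 3 h prior cell attachment · System – NIH/3T3 fibroblasts plus reporter T. cruzi · Doses – compound pinned at 50 nL/well, DMSO · Read-out basis – percent inhibition of parasite-derived β-gal signal · Signal – luminescent β-galactosidase signal after 60 min lysis · Also added – 5000 T. cruzi trypomastigotes/well · Medium – Low-serum DMEM with 2% FBS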
SKKanGAS inh: S. pyogenes SKKanGAS growth inhibitors in kanamycin, primary screen, streptokinase expression inhibitor project, SKKanGAS strain, BacTiter-Glo luminescence; inhibition, % at 7.5 µM; 6 h; hit rate 1.3% among 300,000;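 active = mean replicate score, as percent of positive control median, at least 50; inconclusive = mean below 50 but one replicate at or above 50; inactive = mean and every replicate below 50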;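 also: strain carries kanamycin resistance gene driven by streptokinase promoter and grows in 40 µg/ml kanamycin; loss of luminescence reflects streptokinase promoter inhibition or plain growth inhibition; 0% = median of DMSO wells and 100% = positive control at its reference dose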
CSC inhib: cancer stem cell viability inhibitors, primary screen, luminescence | cancer stem cell-like cells viability | inhibition, % at 7.5 µM | hit rate 1.1% among 300,000 | AID 2717, 2010; in the data active = inhibition above about 75%; inconclusive = no clear call, values can overlap the other calls; tested in HMLE shEcad cells
Beta cell apopt: inhibitors of cytokine-induced beta cell apoptosis, primary screen, luminescence. AID 435005, 2010. protection from apoptosis, % (no concentration beside the values). hit rate 0.8% among 300,000. INS-1E cytokine-induced death, ATP luminescence, 48 h; percent of positive-control rescue, neutral wells zero;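 active = Every replicate reaches about 75%, or at least half do and their mean reaches it too, limit read from the data; inconclusive = At least half of replicates reach the limit but their mean does not; inactive = Under half of replicates reach the limit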;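 also: 0% = cytokine-treated negative control wells and 100% = positive control rescue; higher means more ATP so stronger rescue from cytokine killing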
HIF act: HIF pathway transcriptional activators, primary screen, cell-based, U2OS HRE-luciferase, luminescence; U2OS HRE-luciferase reporter; normalized: DMSO 0%, desferrioxamine 100%; activation, % at 7.5 µM (by protocol); hit rate 0.32% among 300,000; AID 1910, 2009;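 active = mean activation of at least 10% of the iron chelator positive control signal, with at least half of replicates also reaching 10%; inconclusive = mean and replicate majority disagree about reaching 10%; inactive = mean and most replicates under 10%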
* marks the source's active call; other numbers are inactive results; ? = inconclusive; nt = not tested or not shown; + = active, no number.

SMILES | PfHsp90 yeast 2 | T cruzi repl | SKKanGAS inh | CSC inhib | Beta cell apopt | HIF act
S=C(Nc1ccccc1)Nc1nc2ccccc2n1CCOc1ccc(Cl)cc1 | -68.3 | -28.5 | -0.1 | + | 53.2 | -0.1
CCSCc1nnc(SCC(=O)Nc2ccc(F)cc2)n1CC | nt | -1.1 | 1.6 | -22.4 | -7.8 | -0.1
Cc1ccccc1N1CCN(CCC(=O)Nc2ccc(F)cc2)CC1 | -0.5 | -0.2 | -4.4 | 0.2 | -1.5 | 1.1
O=[N+]([O-])c1ccc(O)c(-c2nc(-c3ccccc3)c(-c3cccs3)[nH]2)c1 | nt | -1.6 | 101.8* | 100.4* | 48.6 | 0.1
Cc1cccc(CC(=O)Nc2sc(C(C)C)cc2C(=O)N2CCOCC2)c1 | -6.6 | 20.3 | 2.0 | -1.5 | -2.9 | -0.1
Cc1cccn2c(/C=N/OCc3cccc(F)c3)c(-c3ccc(Cl)cc3)nc12 | 4.2 | 22.2 | 20.2 | 84.9* | 5.3 | -0.8
COc1ccc(/C=N/NC(=O)c2cccc([N+](=O)[O-])c2)cc1OC | -2.5 | -4.9 | -8.5 | -4.8 | -2.8 | 0.0
CN1CCc2nc3sc(C(=O)C45CC6CC(CC(C6)C4)C5)c(N)c3cc2C1 | 129.5* | nt | nt | 59.9 | 7.7 | nt
CCOC(=O)COc1ccccc1/C=C\[N+](=O)[O-] | 54.5 | 9.3 | 4.6 | -4.0 | 106.4* | -6.3
CCCCCCCCCCCC1N=C(N)NC(CCCO)=C1C(=O)OC (stereo not drawn) | -1.1 | nt | nt | nt | nt | nt
CN1CCN(CC(O)COc2ccccc2)CC1 (stereo not drawn) | 14.9 | 29.0 | 1.0 | -12.1 | -2.2 | -1.4
Cc1cc(N2CCN(C)CC2)nc2ccc(NC(=S)NCCN3CCc4ccccc4C3)cc12 | -15.3 | 56.1* | 5.6 | 11.4 | -8.5 | -16.7
CC(C)=CCC/C(C)=C/CNC(=O)C[C@H]1C[C@H](C(=O)N2CCOCC2)[C@@]2(CCC3CCCC3)c3[nH]c4cc(CCC(=O)N(C)C)ccc4c3CCN2C1=O | -7.4 | nt | nt | nt | nt | nt
CSc1ncccc1C(=O)OCC(=O)NCCCc1ccccc1 | 1.5 | nt | nt | -2.8 | -7.1 | nt
CCN(CC)S(=O)(=O)c1cccc(NC(=O)Nc2cccc(C(F)(F)F)c2)c1 | nt | 41.5 | 34.7 | 102.9* | 112.1* | -1.8
O=C(NCCc1ccccc1)C1CCC(=O)N1C1CCCC1 (stereo not drawn) | 8.9 | -5.4 | -3.3 | -5.7 | -5.5 | 1.2
O=C(/C=C/c1ccccc1)N1c2ccccc2Sc2ccc(C(F)(F)F)cc21 | -1.5 | 37.8 | 4.0 | 23.0 | 1.0 | 0.1
COc1ccc(/C=C/c2nc3ccccc3n2Cc2ccccc2OC)cc1 | 19.3 | 55.5* | 25.4 | 43.4 | 22.4 | 1.2
COc1ccc(CCn2c(C3CCCCC3)nc3c(c(=O)c4ccccc4n3C)c2=O)cc1OC | 9.2 | nt | 15.9 | -4.4 | 6.7 | nt
N=c1c2c(n(Cc3ccc(F)cc3)c3c1CCC3)CCCC2 | 11.7 | 63.3* | 9.9 | -3.4 | 23.2 | -0.8
COc1ccccc1NC(=O)COC(=O)Cn1cnc2c1c(=O)n(C)c(=O)n2C | 3.3 | nt | nt | 13.4 | -6.1 | nt
Cc1nc2ccccn2c1C(=O)/C=C/c1ccc(F)cc1 | nt | -7.4 | 2.9 | 27.4 | -6.6 | 6.3
Cn1c2ccccc2c(=O)c2c(=O)n(C3CCCCC3)c(-c3cccs3)nc21 | 12.7 | ? | 60.4* | 50.1 | 42.3 | -0.3
CC(C)(C)C(=O)Nc1ccc(C(=O)N/N=C/c2ccccc2OC(=O)c2ccc(Cl)cc2)cc1 | 11.1 | -13.2 | 23.0 | 15.9 | 103.4* | -1.0
COc1cccc(/C=N/Nc2cc(Cl)nc(C)n2)c1O | -19.0 | -3.4 | -0.6 | 2.4 | 11.2 | 3.2
CN(C)/C=C/C(=O)c1ccc(Oc2ccccc2)cc1 | 101.2* | -8.6 | -11.8 | -8.1 | 0.7 | 1.2
Cc1ccc2c(c1)N(C(=O)CCC(=O)NCCN1CCOCC1)CC(C)O2 (stereo not drawn) | 28.4 | 4.9 | -5.0 | nt | 6.8 | -0.2
CCn1c(CNc2ccc(Cl)cc2)nnc1SCc1ccc(C)cc1 | 80.6* | 10.5 | 9.2 | 6.3 | -8.5 | -0.5
CC(C)c1ccc2oc(=O)cc(CN3CCOCC3)c2c1 | 5.6 | 3.7 | 1.4 | 16.4 | -4.9 | 40.4*
